Test results reported in ChEMBL document CHEMBL1687889, “Antitumor agents. 284. New desmosdumotin B analogues with bicyclic B-ring as cytotoxic and antitubulin agents” (J Med Chem, 2011).
Activity calls are given as the source filed them. The rule behind the calls is not given here.

Columns and labels:
MCF7 [1] = assay: Antiproliferative activity against human MCF7 cells after 3 days by sulforhodamine B assay; type: functional; details: MCF7, 72 h
A549 [2] = assay: Antiproliferative activity against human A549 cells after 3 days by sulforhodamine B assay; type: functional; details: A549, 72 h
Summary of the method: (§1)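 Cells grown in RPMI-1640 with 25 mM HEPES, 0.25% sodium bicarbonate, 10% FBS and 100 μg/mL kanamycin. Exposed to compound for 3 days, with at most 0.5% v/v DMSO. Attached cells fixed in cold 50% TCA, stained with 0.4% sulforhodamine B, and the bound dye solubilized. A562 read. GI50 is the concentration giving a 50% absorbance drop versus untreated cells.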

KB [3] = assay: Antiproliferative activity against human KB cells after 3 days by sulforhodamine B assay; type: functional; details: 72 h; summary of the method: as §1
PC-3 [4] = assay: Antiproliferative activity against human PC3 cells after 3 days by sulforhodamine B assay; type: functional; details: PC-3, 72 h
HCT-8 [5] = assay: Antiproliferative activity against human HCT8 cells after 3 days by sulforhodamine B assay; type: functional; details: HCT-8, 72 h; summary of the method: as §1
[6] = Partial inhibition of tubulin assembly after 20 mins at 4 uM by turbidimetric assay
Summary of the method: (§2)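 Turbidimetry at 350 nm. 10 μM (1.0 mg/mL) tubulin preincubated with compound for 15 min at 30 °C without GTP, then chilled, and 0.4 mM GTP added. Turbidity followed for 20 min at 30 °C after a temperature jump from 0 °C. IC50 is the concentration halving the turbidity increase relative to control.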

[7] = Antiproliferative activity against human KBVIN cells after 3 days by sulforhodamine B assay; type: functional; details: 72 h; summary of the method: as §1
[8] = Displacement of [3H]colchicine from tubulin at 5 uM for 10 mins
Summary of the method: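 1.0 μM tubulin incubated with 5.0 μM [3H]colchicine and 5.0 μM inhibitor for 10 min at 37 °C, when control samples reach about 40–60% of maximal colchicine binding. Result given as percent inhibition of colchicine binding.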

HepG2 [9] = assay: Antiproliferative activity against human HepG2 cells after 3 days by sulforhodamine B assay; type: functional; details: HepG2, 72 h
Summary of the method: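 Sulforhodamine B assay over 3 days in culture, with at most 0.5% v/v DMSO. Attached cells fixed in cold 50% TCA, stained with 0.4% SRB, and the dye solubilized. Absorbance read at 562 nm. GI50 is the concentration causing a 50% fall in absorbance relative to untreated cells.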

HepG2 [10] = assay: Antiproliferative activity against human HepG2 cells at 20 ug/ml after 3 days by sulforhodamine B assay; type: functional, cell-based
HCT-8 [11] = assay: Antiproliferative activity against human HCT8 cells at 20 ug/ml after 3 days by sulforhodamine B assay; type: functional, cell-based
MCF7 [12] = assay: Antiproliferative activity against human MCF7 cells at 20 ug/ml after 3 days by sulforhodamine B assay; type: functional, cell-based
KB [13] = assay: Antiproliferative activity against human KB cells at 20 ug/ml after 3 days by sulforhodamine B assay; type: functional, cell-based
[14] = Binding affinity to tubulin at 40 uM
[15] = Inhibition of tubulin assembly after 20 mins by turbidimetric assay; summary of the method: as §2
PC-3 [16] = assay: Antiproliferative activity against human PC3 cells at 20 ug/ml after 3 days by sulforhodamine B assay; type: functional, cell-based
A549 [17] = assay: Antiproliferative activity against human A549 cells at 20 ug/ml after 3 days by sulforhodamine B assay; type: functional, cell-based

GI50 (MCF7 [1]) [nM] | GI50 (A549 [2]) [nM] | GI50 (KB [3]) [nM] | GI50 (PC-3 [4]) [nM] | GI50 (HCT-8 [5]) [nM] | inhibition [6] | inhibition [8] [%] | GI50 (HepG2 [9]) [nM] | Activity [14] | IC50 [15] | Compound | GI50 [7] [nM] | Activity (HepG2 [10]) | Activity (HCT-8 [11]) | Activity (MCF7 [12]) | Activity (KB [13]) | Activity (PC-3 [16]) | Activity (A549 [17])
1420 | 1160 | 1030 | 2580 | 1290 | Active | 29 | 1550 | – | – | CCC1=C(O)c2c(oc(-c3ccc4ccccc4c3)cc2=O)C(CC)(CC)C1=O | 1160 | – | – | – | – | – | –
– | – | – | – | – | – | – | – | inactive | Not Active | CCC1=C(O)c2c(oc(-c3ccccc3)cc2=O)C(CC)(CC)C1=O [6,8,8-TRIETHYL DESMOSDUMOTIN B] | 1070 | inactive | inactive | inactive | inactive | inactive | inactive
